According to article PMC3090679 (Biochemistry, 2011):
Residue numbers refer to the chain shown, from its start. “Also recorded” adds a separate entry of the source. Where two headings read alike, the source gives them in different places.

How the values were obtained:
[1] = target: T1, 160C RGS8 (Homo sapiens, UniProt P57771, C89S); assay: Gel filtration after compound treatment, 160C RGS8
T1 sequence (P57771 56-171 C89S): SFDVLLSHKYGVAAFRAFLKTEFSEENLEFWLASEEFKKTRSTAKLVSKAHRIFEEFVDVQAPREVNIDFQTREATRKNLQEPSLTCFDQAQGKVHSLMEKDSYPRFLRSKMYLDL

[2] = target: T2, RGS8 (Homo sapiens, UniProt P57771); assay: FCPIA, RGS8/Gαo binding
T2 sequence (P57771 56-171 limits assumed): T1 sequence (P57771 56-171 C89S) with S34C

[3] = target: T3, RGS16 (Homo sapiens, UniProt O15492); assay: FCPIA, RGS16/Gαo binding
T3 sequence (O15492 1-202): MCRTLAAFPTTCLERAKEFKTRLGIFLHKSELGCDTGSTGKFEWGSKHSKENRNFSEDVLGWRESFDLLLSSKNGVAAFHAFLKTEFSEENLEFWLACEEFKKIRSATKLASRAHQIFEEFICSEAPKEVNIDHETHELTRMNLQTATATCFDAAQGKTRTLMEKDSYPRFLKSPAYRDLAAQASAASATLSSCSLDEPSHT

[4] = target: T4, WT RGS8 (Homo sapiens, UniProt P57771); assay: ESI-LC/MS protein adduct analysis, WT RGS8; conditions: WT RGS8 2 μM
T4 sequence (P57771 56-171 limits assumed): T1 sequence (P57771 56-171 C89S) with S34C

[5] = target: T5, RGS7 (Homo sapiens, UniProt P49802); assay: FCPIA, RGS7/Gαo binding
T5 sequence (P49802 333-448 limits assumed): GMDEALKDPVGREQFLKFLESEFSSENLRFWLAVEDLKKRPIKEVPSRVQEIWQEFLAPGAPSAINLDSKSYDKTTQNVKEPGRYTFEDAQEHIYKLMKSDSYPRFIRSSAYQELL
Method in brief: (§1)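 Constructs were RGS19 ΔC11 as an MBP/10×His fusion and the RGS7 homology domain as a GST fusion. Each was chemically biotinylated, immobilised on avidin microspheres and pretreated with test compound or vehicle for 15 min at room temperature. Beads were then mixed with AlexaFluor-532-Gαo plus GDP/AlF and binding was read by flow cytometry. IC50 is the mean±SEM of at least three independent experiments.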

[6] = target: T6, RGS8-stimulated GTP hydrolysis by Gαo (Homo sapiens, UniProt P57771); assay: Single turnover GTPase assay, RGS8 GAP activity; format: biochemical
T6 sequence (P57771 56-171 limits assumed): T1 sequence (P57771 56-171 C89S) with S34C
Method in brief: (§2)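 Single-turnover measurement of Gαo GTP hydrolysis, with or without RGS4 or RGS8, in the presence of test compound, following a previously published method. The RGS8 homology domain was an N-terminal 6×His construct from pQE-80 carrying native Cys107 and Cys160. All proteins were purified to >90% homogeneity, and Gαo activity was confirmed by [35S]GTPγS binding. Output is the GTP hydrolysis rate constant k (sec−1).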

[7] = target: T7, 107C RGS8 (Homo sapiens, UniProt P57771, C142S); assay: Gel filtration then FCPIA competition, 107C RGS8; format: binding; conditions: 107C RGS8 after gel filtration
T7 sequence (P57771 74-189 isoform P57771-2 C160S): T1 sequence (P57771 56-171 C89S) with S34C, C87S

[8] = target: T8, RGS4-stimulated GTP hydrolysis by Gαo (Homo sapiens, UniProt P49798); assay: Single turnover GTPase assay, RGS4 GAP activity; format: biochemical
T8 sequence (P49798 52-205 limits assumed): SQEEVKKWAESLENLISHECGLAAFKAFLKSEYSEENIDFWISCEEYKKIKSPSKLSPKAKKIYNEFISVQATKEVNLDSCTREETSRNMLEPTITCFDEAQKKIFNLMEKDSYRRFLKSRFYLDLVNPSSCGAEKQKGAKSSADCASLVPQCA
Method in brief: as §2

[9] = target: T9, 107C RGS8 (C160S) (Homo sapiens, UniProt P57771, C142S); assay: FCPIA, 107C RGS8/Gαo binding
T9 sequence (P57771 74-189 isoform P57771-2 C160S): T1 sequence (P57771 56-171 C89S) with S34C, C87S
Method in brief: (§3)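 RGS8 homology domain (N-terminal 6×His, pQE-80) with Cys→Ser site-directed mutations was chemically biotinylated on amines and loaded on avidin microspheres. Beads were treated with test compound or vehicle for 15 min at room temperature, then mixed with AlexaFluor-532-labelled Gαo plus GDP and aluminium fluoride. Binding was read by Luminex flow cytometry. Values are mean±SEM of three independent experiments.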

[10] = target: T10, papain (Carica papaya, UniProt P00784); assay: Papain activity assay; format: biochemical
T10 sequence (P00784 134-345): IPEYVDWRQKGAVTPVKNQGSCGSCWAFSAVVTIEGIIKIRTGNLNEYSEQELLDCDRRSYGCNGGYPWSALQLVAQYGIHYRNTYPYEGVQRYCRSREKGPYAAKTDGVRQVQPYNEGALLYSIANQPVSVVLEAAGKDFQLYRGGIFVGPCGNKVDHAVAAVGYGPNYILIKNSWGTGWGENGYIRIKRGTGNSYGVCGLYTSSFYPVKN
Method in brief: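 FITC-casein was added to 250 nM final. Fluorescence (ex 485/em 520 nm) was read at intervals in the dark, and concentration dependence was taken at 5 min. Values are mean±SEM of three independent experiments.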

[11] = target: T11, RGS4 (Homo sapiens, UniProt P49798); assay: ThermoFluor thermal stability, RGS4; format: binding
T11 sequence (P49798 52-205 limits assumed): T8 sequence (P49798 52-205 limits assumed)

[12] = system: Gαo-dependent membrane translocation of GFP-RGS4 in HEK293T cells; assay: RGS4 membrane translocation in living cells; format: cell-based, human; conditions: 100 μM
[13] = target: T12, Gαo (Homo sapiens, UniProt P09471); assay: ThermoFluor thermal stability, Gαo; format: binding
[14] = target: T13, RGS4 wild Type (Homo sapiens, UniProt P49798); assay: FCPIA, RGS4/Gαo binding
T13 sequence (P49798 52-205 limits assumed): T8 sequence (P49798 52-205 limits assumed)

[15] = target: T2, RGS8; assay: ThermoFluor thermal stability, RGS8; format: binding
[16] = target: T12, Gαo; assay: Single turnover GTPase assay, intrinsic Gαo rate; format: biochemical; conditions: 100 μM
Method in brief: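 N-terminally 6×His-tagged Gαo was purified to >90% homogeneity. Single-turnover hydrolysis of isotopically diluted γ[32P]GTP was measured. Results are expressed as the rate constant k (sec−1) of GTP hydrolysis.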

[17] = target: T14, RGS8Cys− (Homo sapiens, UniProt P57771, C142S/C89S); assay: ESI-LC/MS protein adduct analysis, RGS8Cys−; conditions: RGS8Cys− mutant
T14 sequence (P57771 74-189 isoform P57771-2 C107S/C160S): T1 sequence (P57771 56-171 C89S) with C87S

[18] = target: T15, 160C RGS8 (C107S) (Homo sapiens, UniProt P57771, C89S); assay: FCPIA, 160C RGS8/Gαo binding
T15 sequence (P57771 56-171 C89S): T1 sequence (P57771 56-171 C89S)
Method in brief: as §3

[19] = target: T16, RGS19 (Homo sapiens, UniProt P49795); assay: FCPIA, RGS19/Gαo binding
T16 sequence (P49795 1-206 limits assumed): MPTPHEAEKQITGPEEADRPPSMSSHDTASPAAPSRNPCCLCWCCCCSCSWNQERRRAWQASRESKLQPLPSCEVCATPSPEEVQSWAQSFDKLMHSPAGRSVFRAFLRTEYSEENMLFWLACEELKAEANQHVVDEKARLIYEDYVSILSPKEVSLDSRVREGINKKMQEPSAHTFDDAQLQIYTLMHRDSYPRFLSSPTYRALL
Method in brief: as §1

[20] = target: T4, WT RGS8; assay: Gel filtration then FCPIA competition, WT RGS8; format: binding
[21] = target: T17, RGS8cys− (C160S/C107S) (Homo sapiens, UniProt P57771, C142S/C89S); assay: FCPIA, RGS8cys−/Gαo binding
T17 sequence (P57771 56-171 C89S/C142S): T1 sequence (P57771 56-171 C89S) with C87S
Method in brief: as §3

[22] = target: Gαo (UniProt P59215); assay: flow cytometry protein interaction assay
[23] = read-out: irreversible inhibition of Gα binding after extensive washing
[24] = read-out: total amount of inhibition (without a wash step)
[25] = 100 μM, FITC-casein proteolysis
[26] = concentration dependence or concentration not stated

T12 sequence (P09471 whole entry): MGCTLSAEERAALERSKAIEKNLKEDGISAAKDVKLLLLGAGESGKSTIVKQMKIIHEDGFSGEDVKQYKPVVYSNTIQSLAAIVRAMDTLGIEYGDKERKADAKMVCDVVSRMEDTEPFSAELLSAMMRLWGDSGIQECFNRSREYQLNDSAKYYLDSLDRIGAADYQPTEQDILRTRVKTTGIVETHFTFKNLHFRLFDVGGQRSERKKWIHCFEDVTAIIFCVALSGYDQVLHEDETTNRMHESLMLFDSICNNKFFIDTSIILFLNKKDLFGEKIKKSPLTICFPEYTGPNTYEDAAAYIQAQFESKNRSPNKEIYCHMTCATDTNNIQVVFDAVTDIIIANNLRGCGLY
Sequence of Gαo (UniProt P59215) (P59215 whole entry): as the sequence (P09471 whole entry) above, with I93V, A104S, T292P, P294S, A306T counted along it

Molecule: Cc1ccc(-n2sc(=O)n(Cc3ccc(F)cc3)c2=O)cc1 [CCG-50014, 4-(4-fluorobenzyl)-2-p-tolyl-1,2,4-thiadiazolidine-3,5-dione]
- state of the protein after compound treatment [1]: formed aggregates; also recorded: completely (and visually) aggregates
- inhibition of RGS8/Gαo binding (in words) ([2]; FCPIA): fully inhibits
- Hill Slope ([2]; FCPIA, RGS8): −0.99
- Hill Coefficient ([2]; FCPIA, wildtype RGS8, Fig. 5): −0.79
- IC50 ([2]; IC50 (μM), FCPIA, wildtype RGS8, Fig. 5, three experiments): 6.1 µM
- reversibility of inhibition after washing with DTT ([2]; RGS8 beads, 100 μM for 15 minutes, wash with 1 mM DTT): partially reversed
- reversibility of inhibition after washing ([2]; RGS8 beads, 100 μM for 15 minutes, wash without DTT): irreversible inhibitor
- inhibition at 20 µM ([2]; read-out: total amount of inhibition (without a wash step), WT RGS8, 20 μM): 64 ± 2%
- inhibition of RGS16/Gαo binding (in words) [3]: fully inhibits
- Hill Slope ([3]; RGS16): −1.33
- adduct formation by LC-MS [4]: covalent adduct
- IC50 [5]: > 200 µM
- inhibition of RGS7/Gαo binding (in words) ([5]; FCPIA): did not have activity
- effect on GTPase accelerating (GAP) activity of RGS8 on Gαo [6]: concentration-dependently inhibits the GAP activity; also recorded: inhibited the GTPase accelerating activity
- competition for Gαo binding, treated versus vehicle-treated protein [7]: no discernable difference
- effect on GTPase accelerating (GAP) activity of RGS4 on Gαo [8]: concentration-dependently inhibits the GAP activity; also recorded: inhibited the GTPase accelerating activity
- IC50 [9]: 46.5 µM
- reversibility of inhibition after washing ([9]; 107C RGS8, 20 μM): partially reversed
- Hill Coefficient ([9]; FCPIA, 107C RGS8, Fig. 5): −0.54
- inhibition at 20 µM [9, 23]: ~20%
- inhibition at 20 µM [9, 24]: 45 ± 2%
- effect on papain activity [10, 25]: no effect
- effect on thermal stability of RGS4 [11]: concentration-dependently destabilized
- effect on Gαo-dependent membrane localization of GFP-RGS4 [12]: reversed the membrane localization; also recorded: significant decrease
- effect on thermal stability of Gαo [13]: no effect
- selectivity for RGS4 over RGS8 and RGS16 ([14]; FCPIA IC50 values): > 100 fold
- inhibitory activity against the RGS4-Gαo protein-protein interaction at pH 6.5 ([14]; FCPIA at pH 6.5 (control for papain assay)): retains full inhibitory activity
- Hill Slope ([14]; FCPIA, RGS4 wild type): −1.53
- reversibility of inhibition after washing with DTT ([14]; RGS4 beads, 100 μM for 15 minutes, wash with 1 mM DTT): partially reversed
- reversibility of inhibition after washing ([14]; RGS4 beads, 100 μM for 15 minutes, wash without DTT): irreversible inhibitor
- effect on thermal stability of RGS8 [15]: thermally destabilizes
- effect on thermal stability of RGS8 ([15]; listed as CCGA-50014): concentration-dependently destabilized
- effect on intrinsic rate of GTP hydrolysis by Gαo [16]: did not alter
- adduct formation by LC-MS [17]: No adducts are observed
- IC50 [18]: 0.71 µM
- reversibility of inhibition after washing ([18]; 160C RGS8, 20 μM): completely irreversible
- Hill Coefficient ([18]; FCPIA, 160C RGS8, Fig. 5): −0.36
- inhibition at 20 µM [18, 23]: ~50%
- inhibition at 20 µM [18, 24]: 56 ± 1%
- inhibition of RGS19/Gαo binding (in words) [19]: fully inhibits
- Hill Slope ([19]; RGS19): −0.61
- residual inhibition after gel filtration [20]: > 90%
- IC50 [21]: > 100 µM

Molecule: CCN1C(=O)C=CC1=O [NEM, N-ethyl maleimide, reference compound]
- inhibition of RGS8/Gαo binding (in words) ([2]; FCPIA): no effect
- effect on papain activity [10, 26]: no effect

Molecule: NC(=O)CI [iodoacetamide]
- effect on papain activity [10, 25]: markedly inhibits
- effect on papain activity [10, 26]: concentration-dependently inhibited
- effect on papain activity ([10]; concentration dependence or concentration not stated, listed as IA): inhibited the proteolytic activity of papain in a concentration-dependent manner

Molecule: WT RGS8 treated with CCG-50014 (with its covalently attached CCG-50014), recovered from gel filtration (domain or fragment)
- fold less potent at competing for Gα binding than vehicle-treated RGS8 [22]: 14 fold
